ABCB1 inh: inhibitors of human ABCB1 transporter, ABCG2 counter-screen | CCRF-Adr cells, JC-1 efflux, flow cytometry | inhibition, % at 6.6 µM | 190,000 tested, 0.067% active | AID 1326; in the data active means inhibition above about 40%;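 further: 0% = vehicle and 100% = reference inhibitor; higher value means more JC-1 retained so stronger ABCB1 efflux block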
Efa HMGR inh: E. faecalis class II HMG-CoA reductase inhibition; 190,000 tested, 0.41% active; AID 1066; purified E. faecalis HMGR, NADPH absorbance 340 nm kinetic; inhibition, % at 10 µM;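 active means inhibition above a set limit, the median over all tested compounds plus 3 SD, cut at about 9.5% in these data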;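 further: enzyme runs in reverse so mevalonate oxidation gives rising NADPH absorbance; 0% = complete reaction with DMSO and 100% = background rate lacking mevalonate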
HSV replic up: increases HSV replication in cells; HSV replication augmentation in cells, fold increase; maximum fold increase; 220,000 tested, 0.005% active; in the data active means maximum fold increase above about 1.5; tested in PC3 cells
ABCG2 inh: blocks JC-1 efflux by human ABCG2 transporter; IgMXP3 cells, flow cytometry; inhibition, % at 6.6 µM; 190,000 tested, 0.1% active;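 active means inhibition above 80%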;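 further: 0% = DMSO and 100% = nicardipine control wells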
Target sequence (Q9UNQ0 whole entry, looked up): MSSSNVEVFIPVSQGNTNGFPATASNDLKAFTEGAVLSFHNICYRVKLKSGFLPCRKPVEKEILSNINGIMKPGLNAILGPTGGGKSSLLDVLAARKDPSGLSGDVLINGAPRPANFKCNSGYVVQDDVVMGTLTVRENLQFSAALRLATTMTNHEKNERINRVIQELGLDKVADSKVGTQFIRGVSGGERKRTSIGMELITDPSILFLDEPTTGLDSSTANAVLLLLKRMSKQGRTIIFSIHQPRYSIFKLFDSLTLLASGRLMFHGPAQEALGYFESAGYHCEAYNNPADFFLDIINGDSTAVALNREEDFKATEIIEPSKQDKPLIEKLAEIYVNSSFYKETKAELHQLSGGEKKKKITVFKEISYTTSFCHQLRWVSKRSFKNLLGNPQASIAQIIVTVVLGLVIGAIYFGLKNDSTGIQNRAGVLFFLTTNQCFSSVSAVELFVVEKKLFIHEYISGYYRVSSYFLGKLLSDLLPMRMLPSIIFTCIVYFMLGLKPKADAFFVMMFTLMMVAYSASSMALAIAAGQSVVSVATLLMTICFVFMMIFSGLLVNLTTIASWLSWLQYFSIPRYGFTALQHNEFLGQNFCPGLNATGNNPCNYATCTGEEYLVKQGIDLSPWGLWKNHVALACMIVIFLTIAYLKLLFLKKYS
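material = IgMXP3 (ABCG2) plus far-red-tagged CCRF-Adr (ABCB1) cells | amount = 3 million cells/mL, equal mix of both lines | also added = JC-1 transporter substrate | dosing = one concentration, 6.6 µM final | schedule = 10 min at 25 °C | measured by = flow cytometric JC-1 green MFI at 530 nm | read-out basis = percent efflux inhibition, scaled nicardipine 100% to DMSO 0%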
ABCB1 confirm: inhibits human ABCB1 efflux, confirmed at single point; shares compounds with ABCG2 inh; CCRF-Adr cells, JC-1 efflux, flow cytometry; inhibition, % at 6.6 µM; 270 tested, 7% active;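 active means inhibition of pump activity above 50%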;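 further: 0% = DMSO and 100% = nicardipine full pump inhibition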
ABCG2 single pt: confirmation of human ABCG2 transporter inhibitors, ABCB1 counter-screen; shares compounds with ABCG2 inh; IgMXP3 cells, JC-1 efflux, flow cytometry; inhibition, % at 6.6 µM; 270 tested, 6% active; AID 1453;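 active means inhibition above 50%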;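 further: 0% = DMSO wells and 100% = nicardipine pump inhibitor wells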
IgMXP3 fluor: compound fluoresces at 488/530 nm in IgMXP3 cells; AID 1480; fluorescence at 6.6 µM; 270 tested, 30% active; shares compounds with ABCG2 inh; compound autofluorescence 488/530 nm, flow; hits give high values;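 active means fluorescence in ABCG2-expressing cells above the plate's control-well mean plus 3 SD, cut at about 15 in these data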;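 further: median cell fluorescence with compound minus that of DMSO-treated control cells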
CCRF autofluor: CCRF-Adr autofluorescence flag for ABCB1 confirmation. CCRF-Adr cells, compound autofluorescence 488/530 nm, flow cytometry; hits give high values. fluorescence at 6.6 µM. 270 tested, 30% active. shares compounds with ABCG2 inh;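 active means fluorescence beyond the plate control mean plus 3 SD, with a fluorescence-to-maximum score over 2, cut at about 25 in these data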
Numbers without * were called inactive; i = inactive; u = inconclusive; x = not tested or not shown; + = active, no number. The list is not random: actives were taken first. Their share in the collection is about 0.49%.

SMILES	ABCB1 inh	Efa HMGR inh	HSV replic up	ABCG2 inh	ABCB1 confirm	ABCG2 single pt	IgMXP3 fluor	CCRF autofluor
CCN(CC)c1ccc(/C=C(\C#N)C(=O)c2ccc(Br)cc2)cc1	181*	-1	i	+	-11	-222	743*	814*
COc1ccc(-[n+]2c(C)cc(/C=C3\Sc4ccccc4N3C)cc2C)cc1	-1	-1	x	6	x	x	x	x
O=C(O)CNc1ccc(S(=O)(=O)C(F)(F)F)cc1[N+](=O)[O-]	x	x	i	x	x	x	x	x
CCN(CC)S(=O)(=O)c1ccc(C(=O)N(c2ccc(C)cc2)C2C=CS(=O)(=O)C2)cc1 (centres undefined)	37	-2	i	19	2	1	3.6	-0.99
O=c1c2nccnc2[nH]c(=S)n1Cc1ccccc1Cl	1	1	i	4	x	x	x	x
COc1cccc(C(=O)NC2CC3CCCC(C2)N3S(=O)(=O)c2ccccc2)c1 (centres undefined)	x	x	i	x	x	x	x	x
O=c1/c(=C/c2ccc(O)c([N+](=O)[O-])c2)sc2nc3ccccc3n12	0	3	i	1	x	x	x	x
O=C(NCc1ccccn1)Nc1cccc(NC(=O)NCc2ccccn2)c1	1	-6	i	2	x	x	x	x
CC(=O)Nc1ccc(Nc2ccc(S(=O)(=O)C(F)(F)F)cc2[N+](=O)[O-])cc1	1	-7	i	92*	1	55*	-2.2	-4.4
COc1ccc(CNC(=O)c2ccc(N3CCC4(CC3)CC(c3ccc(Cl)cc3)=NO4)c(N)c2)cc1	x	x	i	x	x	x	x	x
Cn1c(C(=O)NCc2cccnc2)cc2sccc21	0	2	i	1	x	x	x	x
CCOC(=O)c1[nH]cnc1C(=O)Nc1ccc(F)cc1	0	-3	i	8	x	x	x	x
COCCN1Cc2cc3cc(C)ccc3nc2SC1=Nc1ccc(OC)cc1	1	-5	i	1	x	x	x	x
COc1ccc(/C=N/NC(=O)c2cccnc2)cc1CN1CCN(c2ccc(F)cc2)CC1	45*	0	i	9	35	12	-1.8	-3.8
CCOC(=O)/C(C#N)=C1/C=Cc2ccccc2N1CC	1	-3	i	7	x	x	x	x
COc1ccccc1CNC(=O)c1cc2sccc2n1C	2	-2	i	96*	3	16	-0.94	0.51
CN(CCCOc1ccccc1Br)Cc1ccccc1	56*	-4	i	0	-6	-9	112*	26*
Cc1ccnc(N/C=C(\C#N)c2nc(-c3cccc(Br)c3)cs2)c1	47*	-7	u	43	16	9	42*	161*
CC(C)CC(NC(=O)C(COC(C)(C)C)NC(=O)C(Cc1ccc(O)cc1)NC(=O)C(CO)NC(=O)C(Cc1c[nH]c2ccccc12)NC(=O)C(Cc1cnc[nH]1)NC(=O)C1CCC(=O)N1)C(=O)N[C@@H](CCCN=C(N)N)C(=O)N1CCCC1C(=O)NNC(N)=O (some centres undefined)	x	x	i	x	x	x	x	x
CCc1cccc(CC)c1NC(=O)c1cc(CN2C(=O)c3ccccc3C2=O)ccc1OC	57*	-6	i	96*	32	19	-1.7	0.21
COc1ccc(OC)c(C(=O)COC(=O)c2cc(C)oc2C)c1	1	-4	i	80	0	35	-1.8	-2.2
Cc1cc(C)nc(-n2nc(C)c3c(C(F)(F)F)cc(=O)[nH]c32)n1	3	-3	i	72	0	32	3.6	7.2
CCOC(=O)CSc1n[nH]c(NS(=O)(=O)c2ccccc2C(F)(F)F)n1	0	-3	i	-1	x	x	x	x
CC1=Nc2ccccc2/C1=C\c1nc(-c2ccc(C(F)(F)F)cc2)oc1O	44*	-1	i	49	-23	13	69*	201*
CCC(Sc1nc2ccccc2c(=O)[nH]1)C(=O)Nc1ccc(C(C)=O)cc1 (centres undefined)	-1	-7	i	-1	x	x	x	x
CCCCSc1nnc(-c2ccc(C)cc2)c2ccccc12	3	-6	i	92*	25	40	-2.2	-4.4
